From ChEMBL document CHEMBL1143285, “Synthesis and biological evaluation of 2-phenylquinolones targeted at Tat/TAR recognition” (Bioorg Med Chem Lett, 2009) come the findings set out here.

The nature of data set [1]: (§1) Inhibition of HIV Tat/TAR complex formation by fluorescence quenching assay. More on the design: species or system Human immunodeficiency virus.
Data set [2] concerns Human immunodeficiency virus 1. In words: Antiviral activity against HIV1 infected in human Jurkat cells assessed as compound uptake after 3 hrs by fluorescence assay. It counts as functional. More on the design: concentration or dose not given beside the values. Summed up: (§2)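 Jurkat or CEM cells (2.5 × 10⁶/well) incubated in HBSS with compound at 100 µM, 3 h, 37 °C. Cells separated from medium by centrifugation through water-impermeable silicone-oil barrier, pellet lysed overnight in 0.1 M glycine–HCl pH 3.0, spun 5 min at 5600g. Compound in supernatant quantified by fluorescence at pH 3 against per-compound titration curve; reported as % uptake.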

The subject of data set [3] is Jurkat. Briefly: Cytotoxicity against human Jurkat cells after 72 hrs by MTT assay. It counts as cell-based. Summed up:
(§3)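 MTT viability readout in CEM and Jurkat cells after 72 h incubation with compounds up to 100 µM; EC50 derived where applicable.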
(Tetrazolium assays rely on reduction of a dye to a coloured formazan, in cell work by metabolically active cells.)

Data set [4] can be described thus: Aqueous solubility in buffer. It counts as physicochemical.
For data set [5], the system named is Human immunodeficiency virus. The data set is described as §1.
In data set [6] the test system is Jurkat. Briefly: Cytotoxicity against human Jurkat cells at 100 uM after 72 hrs by MTT assay. It counts as cell-based. Summed up: as §3
A further data set deals with CCRF-CEM. In words: Cytotoxicity against human CEM cells at 100 uM after 72 hrs by MTT assay. It counts as cell-based. Summed up:
as §3

For data set [7], the system named is Human immunodeficiency virus 1. Briefly: Antiviral activity against HIV1 infected in human CEM cells assessed as compound uptake after 3 hrs by fluorescence assay. Type of data set: functional, CCRF-CEM. In outline: as §2
The test system of data set [8] is Human immunodeficiency virus 1. In words: Antiviral activity against HIV1 infected in human Jurkat cells assessed as compound uptake after 3 hrs by fluorescence assay in presence of lipofectamine. It counts as functional.

Broadly, the pKi is the negative decadic logarithm of the Ki, by convention in mol/L. Broadly, the pEC50 is the negative decadic logarithm of the EC50, by convention in mol/L.

pEC50, pKi: −log10 of the molar value. Active and inactive are the calls of the source. The calls are words filed in the database; no cut-off is given here.

`COc1cc(OC)c2c(=O)cc(-c3ccc(OCCCN4CCCCC4)cc3)n(C)c2c1`: the negative logarithm of the Ki (pKi) in data set [1] was 5.99. Besides, in [2], the Activity is on record as 3.27%. Further, the pEC50 with Jurkat [3] was 4.02. Besides, in data set [4], the solubility result was “Soluble”.
Turning to `COc1cc(OC)c2c(=O)cc(-c3ccc(OCCCN)c(NC(=O)CCc4cccnc4)c3)n(C)c2c1`, the result in data set [5] was inactive. The Activity entry in the data set on Jurkat [6] and in the data set with CCRF-CEM was “Non-toxic” in each case. The solubility entry in [4] is “Soluble”.
Regarding `COc1cc(OC)c2c(=O)cc(-c3ccc(O)c(N)c3)n(C)c2c1`, in [5], the outcome was inactive. Besides, the Activity in data set [2] is recorded as 25%; in the data set on Jurkat [6], “Non-toxic”; with CCRF-CEM it was “Non-toxic”. For the same compound, the solubility result in data set [4] is on record as “Soluble”.
In turn, `COc1cc(OC)c2c(=O)cc(-c3ccc(OCCCN4CCN(C)CC4)c(N)c3)n(C)c2c1` had a negative-log Ki (pKi) in data set [1] of 5.80. For the same compound, the Activity in [2] is 0.82%; in data set [7], 1.1%; in the data set on Jurkat [6], “Non-toxic”; with CCRF-CEM it was “Non-toxic”. For the same compound, the solubility result in data set [4] was “Soluble”.
On to `COc1cc(OC)c2c(=O)cc(-c3ccc(OCCCN4CCN(C)CC4)c(NC(=O)CCCN(C)C)c3)n(C)c2c1`, for which the result in data set [5] was inactive. Also, the Activity result with Jurkat [6] and with CCRF-CEM was “Non-toxic” throughout. The solubility entry in data set [4] is listed as “Soluble”.
In data set [1], `COc1cc(OC)c2c(=O)cc(-c3ccc(OCCCN4CCCCC4)c(NC(=O)CCCN(C)C)c3)n(C)c2c1` showed a pKi of 5.59. Further, the Activity result in the data set on Jurkat [6] and in the data set with CCRF-CEM was “Non-toxic” in each case. Moreover, the solubility entry in data set [4] is “Soluble”.
As for `COc1cc(OC)c2c(=O)cc(-c3ccc(OCCCN)c(N)c3)n(C)c2c1`, the pKi in data set [1] was 5.41. In addition, the Activity result with Jurkat [6] and in the data set on CCRF-CEM was “Non-toxic” in each case. The solubility result in data set [4] is listed as “Soluble”.
Take `COc1cc(OC)c2c(=O)cc(-c3ccc(OCCCN)c(NC(=O)CCCN(C)C)c3)n(C)c2c1`: the negative-log Ki (pKi) in data set [1] was 5.52. Besides, the Activity in data set [2] is given as 0.67%; in data set [7] it was 1.2%; in the data set on Jurkat [6], “Non-toxic”; in the data set on CCRF-CEM, “Non-toxic”. The solubility result in data set [4] was “Soluble”.
Take `Cn1cc(C(=O)O)c(=O)c2cc(N)c(N3CCN(c4ccccn4)CC3)cc21`: in data set [1], the pKi was 5.66. The Activity in [2] is listed as 23.2%; in data set [7] it was 7.5%; in the data set on Jurkat [6] it was “Non-toxic”; in the data set on CCRF-CEM, “Non-toxic”; in data set [8] it was “<=40%”. Further, in data set [4], the solubility entry is on record as “Soluble”.
Regarding `COc1cc(OC)c2c(=O)cc(-c3ccc(OCCCN4CCCCC4)c(N)c3)n(C)c2c1`, the pKi in [1] was 5.71. The Activity in data set [2] is given as 0.94%; in data set [7], 1.8%; in the data set on Jurkat [6], “Non-toxic”; in the data set on CCRF-CEM, “Non-toxic”. Further, in [4], the solubility entry is given as “Soluble”.
